Measurements taken from ChEMBL document CHEMBL2062446, “Design of a Potent CB1 Receptor Antagonist Series: Potential Scaffold for Peripherally-Targeted Agents” (ACS Med Chem Lett, 2012).

Tested on: not listed separately
Experiment: 1-Octanol-sodium phosphate buffer partition coefficient, log D of the compound at pH 7.4 after 24 hrs by shake flask method
Format: physicochemical
Conditions: not given

Row | Structure (SMILES) | logD at 24 h
1 | CC(F)(F)CN1CCOc2c(nn(-c3ccccc3Cl)c2-c2ccc(Cl)cc2)C1=O | 4.1

Tested on: MDR1
Experiment: Apparent permeability from apical to basal side of MDCK cells expressing MDR1
Format: ADME, cell-based, Canis lupus familiaris
Conditions: dog
Outline: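 MDCK cells transfected with the MDR1 gene were used to assess whether compounds are MDR1 transporter substrates.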

Row | Structure (SMILES) | Papp A→B
2 | CC(=O)NC1CCCOc2c1nn(-c1ccccc1Cl)c2-c1ccc(Cl)cc1 (racemic) | 14.1 ×10⁻⁶ cm/s
3 | N#CC1(C(=O)NC2CCCOc3c2nn(-c2ccccc2Cl)c3-c2ccc(Cl)cc2)CC1 (configuration not stated) | 1 ×10⁻⁶ cm/s
4 | CCOCC(=O)NC1CCCOc2c1nn(-c1ccccc1Cl)c2-c1ccc(Cl)cc1 (configuration not stated) | 6.5 ×10⁻⁶ cm/s
5 | CCNC(=O)NC1CCCOc2c1nn(-c1ccccc1Cl)c2-c1ccc(Cl)cc1 (racemic) | 6.3 ×10⁻⁶ cm/s
6 | COC(=O)NC1CCCOc2c1nn(-c1ccccc1Cl)c2-c1ccc(Cl)cc1 (racemic) | 9.1 ×10⁻⁶ cm/s
7 | O=C(NC1CCCOc2c1nn(-c1ccccc1Cl)c2-c1ccc(Cl)cc1)c1ccno1 (racemic) | 3.2 ×10⁻⁶ cm/s
8 | O=C(NC1CCCOc2c1nn(-c1ccccc1Cl)c2-c1ccc(Cl)cc1)c1ccon1 (racemic) | 6.6 ×10⁻⁶ cm/s
9 | COCC(=O)NC1CCCOc2c1nn(-c1ccccc1Cl)c2-c1ccc(Cl)cc1 (racemic) | 9.1 ×10⁻⁶ cm/s
10 | CC(C)C(=O)N[C@@H]1CCCOc2c1nn(-c1ccccc1Cl)c2-c1ccc(Cl)cc1 | 8.4 ×10⁻⁶ cm/s
11 | O=C(NC1CCCOc2c1nn(-c1ccccc1Cl)c2-c1ccc(Cl)cc1)C1CCOCC1 (racemic) | 6.8 ×10⁻⁶ cm/s
12 | CCC(=O)NC1CCCOc2c1nn(-c1ccccc1Cl)c2-c1ccc(Cl)cc1 (racemic) | 12.1 ×10⁻⁶ cm/s
13 | CC(F)(F)CN1CCOc2c(nn(-c3ccccc3Cl)c2-c2ccc(Cl)cc2)C1=O | 7.1 ×10⁻⁶ cm/s
14 | O=C1CCCN1C1CCCOc2c1nn(-c1ccccc1Cl)c2-c1ccc(Cl)cc1 (racemic) | 11.2 ×10⁻⁶ cm/s
15 | CS(=O)(=O)CC(=O)NC1CCCOc2c1nn(-c1ccccc1Cl)c2-c1ccc(Cl)cc1 (racemic) | 2.7 ×10⁻⁶ cm/s
16 | CC(C)C(=O)NC1CCCOc2c1nn(-c1ccccc1Cl)c2-c1ccc(Cl)cc1 (racemic) | 6.9 ×10⁻⁶ cm/s
17 | O=C(NC1CCCOc2c1nn(-c1ccccc1Cl)c2-c1ccc(Cl)cc1)c1cnon1 (racemic) | 3 ×10⁻⁶ cm/s
